Drawing on the array DNA melting data of Ke et al. (doi:10.1101/2024.01.08.574731), this text covers Tm and folding enthalpy for 37 sequences.

A short description of data set [1]: melting temperature; fluorescence melt of hairpins on a sequencing array, two-state fit, raised by 9.35 °C to match UV melts. Conditions: sodium 0.088 M. In short, it runs like this: (§1)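 With Cy3 and quencher oligos annealed, library hairpins on a sequenced MiSeq flow cell were imaged for Cy3 fluorescence in 50 mM Na-HEPES pH 8.0, 25 mM NaCl, in 2.5 °C steps up to 60 °C. Melting temperature and folding enthalpy were derived from bootstrapped two-state fits of signals normalised to pre-quench Cy3 and to control constructs. Four replicates were combined by inverse variance, with fitted temperatures raised by 9.35 °C to match UV melts.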

Data set [2] is described as follows: folding enthalpy; higher = less favourable; fluorescence melt of hairpins on a sequencing array, two-state fit. The conditions noted are these: sodium 0.088 M. In short, it runs like this:
as §1

Consider GAGTCCGAAAGGAGCTC ((((((....))).))), for which the Tm in data set [1] was 47.2 °C. The folding enthalpy in data set [2] is -22 kcal/mol.

On to GAAGGCCGAAAGGCTTTC (((.(((....))).))), for which, in data set [1], the Tm worked out at 54.2 °C. In addition, the folding enthalpy in data set [2] was -20.6 kcal/mol.

GACCGAGCGAAAGCTGTC (((..(((....)))))): the Tm in data set [1] was found to be 36.8 °C. In addition, the folding enthalpy in data set [2] was -15.3 kcal/mol.

GATAGACGAAAGTCAATC (((.(((....))).))): the Tm in data set [1] is 41.2 °C. In addition, in data set [2], the folding enthalpy was -22.5 kcal/mol.

For GTTCCCGAAAGGGTAAAC ((((((....)))..))), in data set [1], the Tm was 28.8 °C. In addition, in data set [2], the folding enthalpy is -11.5 kcal/mol.

Take GCAGATCGAAAGATTTGC (((.(((....))).))): the Tm in data set [1] worked out at 52.1 °C. For the same sequence, the folding enthalpy in data set [2] is -43.6 kcal/mol.

Turning to GATCGAGTACTCGATC ((((((....)))))), in data set [1], the Tm is 58.8 °C. In data set [2], the folding enthalpy is -43.4 kcal/mol.

As to GTCTAAGCGAAAGCTGAC (((..(((....)))))), the Tm in data set [1] was found to be 43.1 °C. The folding enthalpy in data set [2] was -17.2 kcal/mol.

Consider GGGGGGGGAAACCCCCTC (.(((((....))))).), for which, in data set [1], the Tm turned out to be 67.8 °C. Also, the folding enthalpy in data set [2] was -12.5 kcal/mol.

Take GCGGGCGAAAGCCGTCGC ((((((....)))..))): the Tm in data set [1] was 54.5 °C. The folding enthalpy in data set [2] is -17.3 kcal/mol.

For the sequence GGGGTACGAAAGTAACCC (((.(((....))).))), the Tm in data set [1] stood at 60.9 °C. Further, the folding enthalpy in data set [2] was -34.1 kcal/mol.

For GGGGACGGAAACGTTCCC (((.(((....))).))), the Tm in data set [1] was determined as 61.4 °C. For the same sequence, in data set [2], the folding enthalpy was -43.9 kcal/mol.

GATCGACCCTCGATC ((((((...)))))): the Tm in data set [1] was found to be 51.7 °C. For the same sequence, in data set [2], the folding enthalpy was -39.1 kcal/mol.

For the sequence GTCACCGAAAGGTGGAC ((((((....))).))), in data set [1], the Tm was found to be 54.2 °C. The folding enthalpy in data set [2] was -14.1 kcal/mol.

With GGTAAGGCGAAAGCCACC (((..(((....)))))), the Tm in data set [1] came out at 43.7 °C. Moreover, in data set [2], the folding enthalpy was -15.3 kcal/mol.

In the case of GCGTGCGTACGC ((((....)))), the Tm in data set [1] worked out at 64.8 °C. The folding enthalpy in data set [2] was -13.7 kcal/mol.

GATCCCCTGGGGATC ((((((...)))))): in data set [1], the Tm was determined as 64.8 °C. In addition, in data set [2], the folding enthalpy is -32.8 kcal/mol.

With GAATTCGGAAACGAGTTC (((.(((....))).))), the Tm in data set [1] came out at 43.9 °C. The folding enthalpy in data set [2] is -32.5 kcal/mol.

Take GATCATCGTAATGATC ((((((....)))))): the Tm in data set [1] worked out at 48.5 °C. In addition, the folding enthalpy in data set [2] is -39.5 kcal/mol.

As for GTCCCCGGAAACGGGGGC (.(((((....))))).), the Tm in data set [1] stood at 68 °C. Also, in data set [2], the folding enthalpy is -19.5 kcal/mol.

GAGGGCACGAAAGTGCTC (((..(((....)))))): the Tm in data set [1] was found to be 44 °C. Also, in data set [2], the folding enthalpy was -7.41 kcal/mol.

GCGCGTCGAAAGACACGC (((.(((....))).))): the Tm in data set [1] was 62.9 °C. For the same sequence, in data set [2], the folding enthalpy is -45.5 kcal/mol.

GCTCAGGGAAACCTAAGC (((.(((....))).))): the Tm in data set [1] came to 34.1 °C. For the same sequence, the folding enthalpy in data set [2] was -20.6 kcal/mol.

On to GCTAAGCGAAAGCTAAGC (((.(((....))).))), for which the Tm in data set [1] amounted to 51.5 °C. Further, the folding enthalpy in data set [2] is -41.1 kcal/mol.

Turning to GAATGCGAAAGCAATTTC ((((((....)))..))), in data set [1], the Tm worked out at 30.6 °C. The folding enthalpy in data set [2] was -9.54 kcal/mol.

As for GGGAGAGGAAACTCTCTC (.(((((....))))).), in data set [1], the Tm stood at 46.2 °C. In addition, the folding enthalpy in data set [2] was -21.4 kcal/mol.

Consider GGGCACGGAAACATGCCC (((((.(....).))))), for which the Tm in data set [1] was found to be 51.5 °C. Further, the folding enthalpy in data set [2] is -37.6 kcal/mol.

Regarding GATCTCTTAGGAGATC ((((((....)))))), in data set [1], the Tm was 54.2 °C. In addition, in data set [2], the folding enthalpy is -38.1 kcal/mol.

“ATCAGTGAAAAATCACTGAA ....................”: the Tm in data set [1] was determined as 31.9 °C. The folding enthalpy in data set [2] was -20.6 kcal/mol.

GATCTCATTCGAGATC ((((((....)))))): in data set [1], the Tm turned out to be 53.5 °C. In addition, the folding enthalpy in data set [2] was -39.4 kcal/mol.

In the case of GGACGTCGAAAGACATCC (((.(((....))).))), in data set [1], the Tm was 47.3 °C. The folding enthalpy in data set [2] was -26.5 kcal/mol.

For the sequence GGTTTCCGAAAGGAACC (((.(((....)))))), in data set [1], the Tm amounted to 51.8 °C. For the same sequence, the folding enthalpy in data set [2] was -19.8 kcal/mol.

For GTCTCCGAAAGGAGGAC ((((((....))).))), the Tm in data set [1] turned out to be 50.8 °C. Moreover, in data set [2], the folding enthalpy was -16.4 kcal/mol.

As to GATCCCGGCTGGGATC ((((((....)))))), the Tm in data set [1] amounted to 60.4 °C. In addition, the folding enthalpy in data set [2] was -32 kcal/mol.

As to GTGGGGGGAAACCTCCGC (.((.((....)).)).), the Tm in data set [1] is 45.4 °C. Besides, in data set [2], the folding enthalpy was -25.4 kcal/mol.

In the case of GATAGTGGAAACATTATC ((((.((....)).)))), the Tm in data set [1] was 31 °C. For the same sequence, the folding enthalpy in data set [2] was -18.4 kcal/mol.

Turning to GCCATCGAAAGATTTGGC ((((((....)))..))), the Tm in data set [1] turned out to be 41.3 °C. The folding enthalpy in data set [2] is -24.1 kcal/mol.
